From paper PMC3833035 (Blood, 2011)
Entries after “also recorded” stand apart in the source; their conditions may differ. No end group written: not given here.

Experiments:
[1] = test system: recombinant or affinity purified human VAP-1; test: Surface plasmon resonance; assay type: binding
[2] = test system: VAP-1 negative knockout mice bearing melanoma xenografts; assay type: in vivo, mouse; conditions: KO 60 min; i.v.; ex vivo; mean ± SD, n = 2
Outline: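 VAP-1 knockout mice received B16 melanoma cells in the neck area and were used 11 days later. 68Ga-DOTA-Siglec-9 peptide was given i.v. (7.8 ± 2.3 MBq, as stated for tumor-bearing mice). Blood, urine and organs were excised, weighed and gamma-counted. Uptake is given as SUV: tissue radioactivity concentration divided by injected radioactivity per body weight.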

human VAP-1 (KOTG mice) = assay type: in vivo, human (transgene in mouse)
Outline: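 Ear inflammation was induced with 4 drops of 5% (w/v) DNCB in acetone on the right ear, one day before imaging. Mice were VAP-1 KO, or KOTG (mouse VAP-1-deficient, with human VAP-1 on endothelium under the Tie-1 promoter). 68Ga-DOTA-peptide was given i.v. (KO 7.4 ± 1.8, KOTG 7.5 ± 3.0 MBq). Dynamic PET ran 30 min (OSEM2D), read as SUV, and was checked by ex vivo gamma counting of excised tissues.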

VAP-1 in melanoma tumor = test: Digital autoradiography of tumor cryosections; assay type: in vivo, mouse; conditions: i.v. 3.0 ± 0.4 MBq, 15 min
Outline: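 B16 melanoma cells were inoculated abdominally, and mice were used 11 days later. Mice received 68Ga-labelled DOTA test peptide i.v. (3.0 ± 0.4 MBq) and were killed after 15 min. Tumour cryosections went to digital autoradiography as PSL/mm2. ROIs covered VAP-1-positive and VAP-1-negative areas, set by anti-mouse VAP-1 staining of adjacent sections. Background was subtracted and values normalised to muscle; four mice, mean ± SD.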

[3] = test system: site of inflammation (VAP-1); test: PET imaging, rats with turpentine-induced sterile inflammation; assay type: in vivo, rat (Sprague-Dawley)
Outline: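 Sprague-Dawley rats received turpentine oil s.c. in the upper neck, and 24 h later 68Ga-labelled DOTA test peptide i.v. (18.4 ± 3.1 MBq). A 60 min list-mode PET scan was reconstructed by OSEM3D, with blood sampled during imaging. ROIs covered inflammation, muscle, organs and bladder. SUV was ROI concentration divided by injected activity per body weight, corrected for tail residue. Excised organs were then gamma-counted as SUV; three animals.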

[4] = test system: VAP-1 (wild type mice bearing melanoma xenografts); assay type: in vivo, mouse
Outline: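 Wild-type mice received B16 melanoma cells in the neck area and were used 11 days later. 68Ga-DOTA-peptide was injected i.v., then dynamic PET ran 60 min (OSEM2D reconstruction). SUV is ROI radioactivity concentration divided by injected activity per body weight, corrected for tail residue. A separate group got 500-fold molar excess of unlabeled peptide co-injected. Blood, urine and organs were then excised, weighed and gamma-counted.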

[5] = target: Vascular Adhesion Protein-1 (VAP-1), human, recombinant (human) (UniProt Q16853); test: SPR
Chain of UniProt Q16853 (Q16853 whole entry): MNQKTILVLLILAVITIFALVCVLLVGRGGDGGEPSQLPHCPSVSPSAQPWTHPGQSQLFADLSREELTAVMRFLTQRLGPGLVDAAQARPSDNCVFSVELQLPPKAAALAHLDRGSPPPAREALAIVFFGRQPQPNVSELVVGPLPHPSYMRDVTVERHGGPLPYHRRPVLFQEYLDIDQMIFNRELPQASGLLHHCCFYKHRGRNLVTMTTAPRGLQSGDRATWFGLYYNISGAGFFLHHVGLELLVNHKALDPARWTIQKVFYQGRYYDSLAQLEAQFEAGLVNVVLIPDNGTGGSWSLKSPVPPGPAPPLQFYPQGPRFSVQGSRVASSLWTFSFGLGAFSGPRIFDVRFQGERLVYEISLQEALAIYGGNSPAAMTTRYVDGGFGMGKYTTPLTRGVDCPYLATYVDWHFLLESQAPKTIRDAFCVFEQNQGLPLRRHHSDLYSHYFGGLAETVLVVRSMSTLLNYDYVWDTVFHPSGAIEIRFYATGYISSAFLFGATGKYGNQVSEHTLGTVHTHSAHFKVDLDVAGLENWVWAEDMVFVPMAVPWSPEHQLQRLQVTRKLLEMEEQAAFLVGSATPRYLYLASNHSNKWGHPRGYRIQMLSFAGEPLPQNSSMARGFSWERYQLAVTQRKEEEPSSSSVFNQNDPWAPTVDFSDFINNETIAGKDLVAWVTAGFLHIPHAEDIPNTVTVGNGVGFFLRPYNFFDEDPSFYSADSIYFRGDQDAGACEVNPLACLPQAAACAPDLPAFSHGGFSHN

[6] = test system: Siglec-9 expression on granulocytes; test: Induction of Siglec-9 expression on granulocytes; assay type: cell-based, human; conditions: FMLP 0.5 and 5 μg/mL, FACS, MFI, n = 4; for Siglec-9 up-regulation on granulocytes, 2 h: TNF-α 10 and 200 U/mL, LPS 10 and 100 ng/mL
Outline: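 Leukocytes from four healthy volunteers were prepared by red-cell lysis of whole blood. Treatments were FMLP (0.5 or 5 μg/mL, 5 min or 2 h), TNF-α (10 or 200 U/mL, 2 h) or LPS (10 or 100 ng/mL, 2 h); untreated cells were controls. Cells were stained with anti-Siglec-9 mAb (3G6 as control), then Alexa546 anti-mouse IgG. Granulocytes were gated by FITC-anti-CD66b and read by flow cytometry as MFI minus control-antibody MFI, mean ± SEM.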

[7] = test system: human granulocyte binding to inflamed synovial vessels; test: Granulocyte binding to vessels in inflamed synovia; assay type: cell-based; conditions: TNF-α 200 U/mL, 2 h; granulocytes from three donors
Outline: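 Percoll-purified granulocytes from three donors were incubated 2 h with TNF-α (200 U/mL) or left untreated. They were then pre-treated 30 min with anti-Siglec-9 or control antibodies. Cells were bound to frozen sections of inflamed human synovium under rotation for 30 min, then glutaraldehyde-fixed. Vessel-bound cells were counted and expressed as % of control-mAb binding (100%), mean ± SEM.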

VAP-1 = conditions: tyrosine 471 of VAP-1 and Arg293 in Siglec-10; ref [6]; cited from earlier work
mouse VAP-1 = test: Adhesion of CHO-Siglec-E cells to CHO cells transfected with mouse VAP-1; assay type: cell-based; conditions: CHO-Siglec-E or mock; Supplemental Figure 1
Outline: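 CHO cells expressing mouse VAP-1, or mock CHO, were grown to confluence in 96-well plates and blocked with PBS/1% BSA. CFSE-labelled CHO-Siglec-E cells (2 × 10^5) were added for 30 min at 37°C. After nine washes, adherence was read by fluorometer, and the wells were imaged by microscope.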

[8] = WT 60 min, i.v., ex vivo, mean ± SD, n = 3

CARLSLSWRGLTLCPS [wild type peptide]
binding to recombinant VAP-1 (SPR) ([1]; Biacore X, CM5 chip, immobilized VAP-1, wild type peptide at 0-400 μM): bound to recombinant VAP-1

CARLSLSWRGLTLCPSK [^68Ga-DOTA-peptide]
uptake in blood (SUV), KO [2]: 0.25 ± 0.01 standardized uptake values | uptake in kidney (SUV), KO [2]: 7.78 ± 1.47 standardized uptake values | uptake in liver (SUV), KO [2]: 0.97 ± 0.07 standardized uptake values | uptake in muscle (SUV), KO [2]: 0.04 ± 0.01 standardized uptake values | uptake in small intestine (SUV), KO [2]: 0.08 ± 0.01 standardized uptake values | uptake in tumour (SUV), KO [2]: 0.20 ± 0.02 standardized uptake values | detection of inflammation in the mouse (PET) (human VAP-1 (KOTG mice); DNCB ear skin inflammation, Supplemental Figure 2): able to detect inflammation in the mouse | signals in many organs, KOTG vs KO mice (human VAP-1 (KOTG mice); i.v. 7.5 ± 3.0 MBq (KOTG), 7.4 ± 1.8 MBq (KO), Supplemental Table 2): detects human VAP-1 in many organs realized as higher signals than in KO mice | distribution of radioactivity within tumor (VAP-1 in melanoma tumor): radioactivity concentrated in the periphery of the tumor | accumulation at sites of inflammation vs muscle (PET) ([3]; i.v. 18.4 ± 3.1 MBq, 5-10 min, 24 h after turpentine, rat): quickly and preferentially accumulated at the sites of inflammation (5-10 min) in comparison to the muscle; also recorded: clearly seen at the site of inflammation (I) but not in the surrounding muscle | elimination route ([3]; i.v., PET): eliminated rapidly via kidneys to the urinary bladder | uptake in kidney (SUV), WT [4, 8]: 5.10 ± 0.86 standardized uptake values | uptake in liver (SUV), WT [4, 8]: 1.82 ± 0.25 standardized uptake values | uptake in lung (SUV), WT [4, 8]: 0.69 ± 0.21 standardized uptake values | uptake in muscle (SUV), WT [4, 8]: 0.21 ± 0.07 standardized uptake values | uptake in small intestine (SUV), WT [4, 8]: 0.59 ± 0.16 standardized uptake values | uptake in tumour (SUV), WT [4, 8]: 0.56 ± 0.12 standardized uptake values | accumulation at tumor site (PET) ([4]; i.v. 7.8 ± 2.3 MBq, B16 melanoma, wild type mice): accumulated at the tumor site

cyclic Siglec-9-like peptide without Arg284 (P1_noArg284) (from UniProt Q9Y336 283-297)
percent reduction of binding against the wild type peptide [5]: 66%

cyclic Siglec-9-like peptide without Arg290 (P1_noArg290) (from UniProt Q9Y336 283-297)
percent reduction of binding against the wild type peptide [5]: 42%

formyl-methyl-leucine-phenylalanine [FMLP]
Siglec-9 up-regulation on granulocytes, 2 h [6]: further up-regulation was seen after 2 h; also recorded: roughly two-fold after 2 h | Siglec-9 up-regulation on granulocytes, 5 min ([6]; 5 min): slightly up-regulated Siglec-9 expression already after 5 min; also recorded: slight up-regulation was already seen after 5 min

lipopolysaccharide [LPS]
Siglec-9 up-regulation on granulocytes, 2 h [6]: significant up-regulation of Siglec-9 after 2 h

mutated Siglec-9 peptide: mutated Siglec-9 peptide, in which both arginines were mutated to alanines (CAALSLSWAGLTLCPS; also: cyclic peptide, ring type not given here)
binding to recombinant VAP-1 (SPR), double arginine mutant ([1]; both arginines mutated to alanines, data not shown): failed to bind recombinant VAP-1

tumor necrosis factor-α [TNF-α]
Siglec-9 up-regulation on granulocytes, 2 h [6]: significant up-regulation of Siglec-9 after 2 h | granulocyte binding to inflamed synovial vasculature after TNF-α [7]: significantly increased granulocyte binding to synovial vasculature

B1: Siglec-10: lymphocyte ligand for VAP-1 (protein, UniProt Q96LC7 17-697, looked up)
Sialic acid-binding Ig-like …: MDGRFWIRVQESVMVPEGLCISVPCSFSYPRQDWTGSTPAYGYWFKAVTETTKGAPVATNHQSREVEMSTRGRFQLTGDPAKGNCSLVIRDAQMQDESQYFFRVERGSYVRYNFMNDGFFLKVTALTQKPDVYIPETLEPGQPVTVICVFNWAFEECPPPSFSWTGAALSSQGTKPTTSHFSVLSFTPRPQDHNTDLTCHVDFSRKGVSAQRTVRLRVAYAPRDLVISISRDNTPALEPQPQGNVPYLEAQKGQFLRLLCAADSQPPATLSWVLQNRVLSSSHPWGPRPLGLELPGVKAGDSGRYTCRAENRLGSQQRALDLSVQYPPENLRVMVSQANRTVLENLGNGTSLPVLEGQSLCLVCVTHSSPPARLSWTQRGQVLSPSQPSDPGVLELPRVQVEHEGEFTCHARHPLGSQHVSLSLSVHYSPKLLGPSCSWEAEGLHCSCSSQASPAPSLRWWLGEELLEGNSSQDSFEVTPSSAGPWANSSLSLHGGLSSGLRLRCEAWNVHGAQSGSILQLPDKKGLISTAFSNGAFLGIGITALLFLCLALIIMKILPKRRTQTETPRPRFSRHSTILDYINVVPTAGPLAQKRNQKATPNSPRTPLPPGAPSPESKKNQKKQYQLPSFPEPKSSTQAPESQESQEELHYATLNFPGVRPRPEARMPKGTQADYAEVKFQ
dependence of Siglec-10/VAP-1 interaction on enzymatic activity (VAP-1): completely dependent on the enzymatic activity of VAP-1

B2: Siglec-E: mouse molecule corresponding to human Siglec-9, expressed on CHO cells (protein)
chain: QNPQEVFTLNVERKVVVQEGLCVLVPCNFSYLKKRLTDWTDSDPVHGFWYREGTDRRKDSIVATNNPIRKAVKETRNRFFLLGDPWRNDCSLNIREIRKKDAGLYFFRLERGKTKYNYMWDKMTLVVTALTNTPQILLPETLEAGHPSNLTCSVPWDCGWTAPPIFSWTGTSVSFLSTNTTGSSVLTITPQPQDHGTNLTCQVTLPGTNVSTRMTIRLNVSYAPKNLTVTIYQGADSVSTILKNGSSLPISEGQSLRLICSTDSYPPANLSWSWDNLTLCPSKLSKPGLLELFPVHLKHGGVYTCQAQHALGSQHISLSLSPQSSATLSEMMMGTFVGSGVTALLFLSVCILLLAVRSYRRKPARPAVVAPHPDALKVSVSQNPLVESQADDSSEPLPSILEAAPSSTEEEIHYATLSFHEMKPMNLWGQQDTTTEYSEIKFPQRTAWP
adhesion of Siglec-E cells to mouse VAP-1 cells (mouse VAP-1): no VAP-1-Siglec-E mediated adhesion was detected
